Experimental data from ChEMBL document CHEMBL4138252, “Novel Polyamine-Naphthalene Diimide Conjugates Targeting Histone Deacetylases and DNA for Cancer Phenotype Reprogramming” (ACS Med Chem Lett, 2017).
Calls of active or inactive are those of the source. The calls are words filed in the database; no cut-off is given here.

How the values were obtained:
[1] = test system: Quadruplex DNA; test: Stabilization of 3'-6FAM/5'-Dabcyl-labelled human telomeric 22 G-quadruplex DNA assessed as change in melting temperature at 0.75 uM by fluorescence assay; assay type: nucleic-acid assay
Summary of the method: (§1)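 Thermal stabilization of dsDNA or G-quadruplex DNA is measured as ΔTm at 0.75 and 2.5 μM compound.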

[2] = test system: Quadruplex DNA; test: Stabilization of 3'-6FAM/5'-Dabcyl-labelled human telomeric 22 G-quadruplex DNA assessed as change in melting temperature at 2.5 uM by fluorescence assay; assay type: nucleic-acid assay; summary of the method: as §1
[3] = test system: dsDNA; test: Stabilization of 5'6FAM/3'Dabcyl-labelled double stranded DNA (unknown origin) assessed as change in melting temperature at 2.5 uM by fluorescence assay; assay type: nucleic-acid assay; summary of the method: as §1
[4] = test system: dsDNA; test: Stabilization of 5'6FAM/3'Dabcyl-labelled double stranded DNA (unknown origin) assessed as change in melting temperature at 0.75 uM by fluorescence assay; assay type: nucleic-acid assay; summary of the method: as §1
[5] = molecular target: Histone deacetylase; test: Inhibition of HDAC in human HeLa nuclear extract using Fluor de Lys as substrate by fluorimetric method; assay type: protein assay
[6] = test system: A549; test: Inhibition of epithelial-mesenchymal transition in human A549 cells assessed as down regulation of VIM expression at 5 uM after 48 hrs by SYBR-green dye based RT-PCR analysis relative to control; assay type: functional
Summary of the method: (§2)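 HCT116 and A549 cells are treated 48 h with 5 μM. CDH1 and VIM expression is measured against untreated control. Data are mean ± SEM of four independent experiments.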

[7] = test system: HCT-116; test: Inhibition of epithelial-mesenchymal transition in human HCT116 cells assessed as upregulation of CDH1 expression at 5 uM after 48 hrs by SYBR-green dye based RT-PCR analysis relative to control; assay type: functional; summary of the method: as §2
[8] = test system: A549; test: Inhibition of epithelial-mesenchymal transition in human A549 cells assessed as upregulation of CDH1 expression at 5 uM after 48 hrs by SYBR-green dye based RT-PCR analysis relative to control; assay type: functional; summary of the method: as §2
[9] = test system: A549; test: Growth inhibition of human A549 cells after 48 hrs by alamar blue assay; assay type: functional; conditions: for GI50: A549, 48 h
Summary of the method: (§3)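 Growth inhibition in U87, HCT116 and A549 cells at 0.2, 1 and 5 μM. GI50 is derived from the inhibitory dose–response curve.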

[10] = test system: HCT-116; test: Inhibition of epithelial-mesenchymal transition in human HCT116 cells assessed as down regulation of VIM expression at 5 uM after 48 hrs by SYBR-green dye based RT-PCR analysis relative to control; assay type: functional; summary of the method: as §2
[11] = test system: U-87 MG; test: Growth inhibition of human U87 cells after 48 hrs by alamar blue assay; assay type: functional, U-87MG ATCC; summary of the method: as §3
[12] = test system: HCT-116; test: Growth inhibition of human HCT116 cells after 48 hrs by alamar blue assay; assay type: functional; conditions: for GI50: HCT-116, 48 h; summary of the method: as §3
[13] = molecular target: T1, Histone deacetylase (Homo sapiens) (UniProt Q13547+O15379+Q9UBN7+Q92769+Q9UQL6+Q8WUI4+Q9BY41+Q96DB2+P56524+Q9UKV0+Q969S8); test: Inhibition of HDAC in human A549 cells assessed as increase in acetylated H3 level at 5 uM after 24 hrs by Western blot analysis relative to control; assay type: cell-based
Summary of the method: (§4)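 A549 cells are treated 24 h at 5 μM. Global histone H3 and H4 lysine acetylation is detected by Western blotting.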

[14] = molecular target: Histone deacetylase 4 (Homo sapiens, UniProt P56524); test: Inhibition of recombinant human N-terminal GST-tagged/C-terminal His-tagged HDAC4 (627 to 1084 residues) expressed in baculovirus infected Sf21 insect cells using (Boc-Lys(trifluoroacetyl)-AMC) as substrate by fluorescence assay
Sequence of Histone deacetylase 4 (P56524 whole entry, the tested form may be a part): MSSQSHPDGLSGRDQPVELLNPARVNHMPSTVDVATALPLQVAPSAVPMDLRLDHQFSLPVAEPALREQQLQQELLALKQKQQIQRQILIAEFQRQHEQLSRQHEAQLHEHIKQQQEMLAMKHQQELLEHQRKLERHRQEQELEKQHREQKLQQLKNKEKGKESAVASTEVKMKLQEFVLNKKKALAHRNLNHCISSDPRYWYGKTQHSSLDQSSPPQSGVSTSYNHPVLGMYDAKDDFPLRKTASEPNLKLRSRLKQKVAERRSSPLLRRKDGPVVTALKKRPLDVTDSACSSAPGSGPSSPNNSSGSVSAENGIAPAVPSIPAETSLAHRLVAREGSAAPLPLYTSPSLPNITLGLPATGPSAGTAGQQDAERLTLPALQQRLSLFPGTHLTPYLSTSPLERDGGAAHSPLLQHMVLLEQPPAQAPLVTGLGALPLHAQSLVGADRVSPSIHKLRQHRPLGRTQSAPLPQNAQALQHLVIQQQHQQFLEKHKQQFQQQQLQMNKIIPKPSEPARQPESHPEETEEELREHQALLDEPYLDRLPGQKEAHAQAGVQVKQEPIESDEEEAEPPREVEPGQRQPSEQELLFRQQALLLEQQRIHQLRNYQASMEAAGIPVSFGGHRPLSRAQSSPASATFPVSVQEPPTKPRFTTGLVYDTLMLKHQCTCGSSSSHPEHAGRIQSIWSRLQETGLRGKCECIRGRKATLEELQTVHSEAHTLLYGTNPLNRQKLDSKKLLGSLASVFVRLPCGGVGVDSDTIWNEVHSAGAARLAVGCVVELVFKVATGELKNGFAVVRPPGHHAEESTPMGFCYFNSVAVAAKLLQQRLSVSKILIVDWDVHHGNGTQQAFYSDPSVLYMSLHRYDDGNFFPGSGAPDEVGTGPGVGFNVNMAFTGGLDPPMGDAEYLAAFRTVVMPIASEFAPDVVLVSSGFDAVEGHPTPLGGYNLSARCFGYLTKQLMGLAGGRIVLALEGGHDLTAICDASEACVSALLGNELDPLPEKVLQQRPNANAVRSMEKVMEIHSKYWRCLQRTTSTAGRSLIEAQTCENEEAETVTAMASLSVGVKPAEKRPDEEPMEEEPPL

[15] = molecular target: T2, Protein deacetylase HDAC6 (Homo sapiens, UniProt Q9UBN7); test: Inhibition of recombinant human N-terminal GST-tagged HDAC6 (1 to 1215 residues) expressed in baculovirus infected Sf21 insect cells using RHKKAc as substrate by fluorescence assay
T2 sequence (Q9UBN7 whole entry): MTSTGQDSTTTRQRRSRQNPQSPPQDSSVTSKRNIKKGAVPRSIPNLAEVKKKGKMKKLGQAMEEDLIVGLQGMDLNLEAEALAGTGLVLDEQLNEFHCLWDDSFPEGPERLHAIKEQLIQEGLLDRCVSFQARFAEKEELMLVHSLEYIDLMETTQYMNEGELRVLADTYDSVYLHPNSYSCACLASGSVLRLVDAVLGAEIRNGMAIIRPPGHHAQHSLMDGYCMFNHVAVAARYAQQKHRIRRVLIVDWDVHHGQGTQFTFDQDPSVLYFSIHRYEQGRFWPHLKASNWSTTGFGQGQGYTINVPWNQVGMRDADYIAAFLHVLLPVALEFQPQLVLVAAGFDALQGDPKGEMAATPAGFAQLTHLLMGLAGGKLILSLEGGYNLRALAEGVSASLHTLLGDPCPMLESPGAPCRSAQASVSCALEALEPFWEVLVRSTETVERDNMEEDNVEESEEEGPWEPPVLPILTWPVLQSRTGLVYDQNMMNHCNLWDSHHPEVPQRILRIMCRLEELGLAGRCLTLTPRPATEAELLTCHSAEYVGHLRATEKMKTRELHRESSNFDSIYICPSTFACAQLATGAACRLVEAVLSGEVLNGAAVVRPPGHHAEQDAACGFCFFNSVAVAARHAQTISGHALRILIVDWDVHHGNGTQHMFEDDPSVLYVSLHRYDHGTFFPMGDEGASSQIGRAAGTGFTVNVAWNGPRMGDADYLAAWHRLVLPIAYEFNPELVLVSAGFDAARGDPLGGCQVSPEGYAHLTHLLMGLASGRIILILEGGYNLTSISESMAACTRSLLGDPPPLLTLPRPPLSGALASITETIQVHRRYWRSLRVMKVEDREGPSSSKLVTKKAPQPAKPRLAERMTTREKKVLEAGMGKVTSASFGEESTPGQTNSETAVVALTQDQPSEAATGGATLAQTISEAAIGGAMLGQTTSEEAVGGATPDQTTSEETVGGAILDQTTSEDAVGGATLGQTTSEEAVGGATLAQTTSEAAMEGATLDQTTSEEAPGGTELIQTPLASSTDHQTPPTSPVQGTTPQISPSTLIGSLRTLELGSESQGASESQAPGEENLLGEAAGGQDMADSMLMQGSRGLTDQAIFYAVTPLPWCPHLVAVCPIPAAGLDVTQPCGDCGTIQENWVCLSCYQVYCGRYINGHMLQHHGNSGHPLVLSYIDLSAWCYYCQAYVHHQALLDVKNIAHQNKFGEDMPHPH

[16] = test system: A549; test: Antimigratory activity against human A549 cells assessed as reduction in cell migration towards wound area at 5 uM measured after 24 hrs by scratch wound-healing assay relative to control; assay type: functional; set-up: scale not given: the % may be the effect or the level left
Summary of the method: (§5)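 Scratch wound healing on A549 cells, with or without TGF-β1 stimulation. Repopulation of the wound area is read at 24 h postscratch.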

[17] = test system: A549; test: Inhibition of TGFbeta1-induced epithelial-mesenchymal transition in human A549 cells assessed as down regulation of VIM expression at 5 uM treated for 24 hrs in presence of TGFbeta1 followed by addition of fresh media containing compounds for 24 hrs by SYBR-green dye based RT-PCR analysis relative to control; assay type: functional
Summary of the method: (§6)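 A549 cells are stimulated with TGF-β1, alone or combined with 5 μM compound. CDH1 and VIM expression is measured and compared with control and with TGF-β1 alone.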

[18] = molecular target: T1, Histone deacetylase (Homo sapiens); test: Inhibition of HDAC in human A549 cells assessed as increase in acetylated H4 level at 5 uM after 24 hrs by Western blot analysis relative to control; assay type: cell-based; summary of the method: as §4
[19] = molecular target: Histone deacetylase 1 (Homo sapiens, UniProt Q13547); test: Inhibition of recombinant human C-terminal FLAG-His tagged HDAC1 (1 to 482 residues) expressed in Sf21 insect cells using RHK-K(Ac)-AMC as substrate by fluorescence assay
Sequence of Histone deacetylase 1 (Q13547 whole entry, the tested form may be a part): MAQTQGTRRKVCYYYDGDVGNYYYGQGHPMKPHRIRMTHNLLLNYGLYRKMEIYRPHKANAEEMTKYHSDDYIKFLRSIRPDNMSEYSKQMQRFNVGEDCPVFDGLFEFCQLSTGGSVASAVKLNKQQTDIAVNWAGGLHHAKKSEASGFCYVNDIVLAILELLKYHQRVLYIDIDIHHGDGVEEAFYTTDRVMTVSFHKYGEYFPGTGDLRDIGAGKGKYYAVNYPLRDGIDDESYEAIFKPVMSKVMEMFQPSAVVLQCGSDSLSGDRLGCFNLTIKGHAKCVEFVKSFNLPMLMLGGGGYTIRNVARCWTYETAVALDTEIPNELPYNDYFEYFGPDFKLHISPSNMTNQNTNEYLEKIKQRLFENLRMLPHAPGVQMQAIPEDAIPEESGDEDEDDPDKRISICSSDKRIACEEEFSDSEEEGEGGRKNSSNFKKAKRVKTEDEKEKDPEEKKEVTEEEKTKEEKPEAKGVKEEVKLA

[20] = test system: A549; test: Suppression of TGFbeta1-induced cell proliferation in human A549 cells assessed as reduction in cell growth at 5 uM treated for 24 hrs in presence of TGFbeta1 followed by addition of fresh media containing compounds for 24 hrs by alamar blue assay relative to control; assay type: functional; set-up: scale not given: the % may be the effect or the level left
Summary of the method: (§7)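 A549 cells stimulated with TGF-β1 get a 48 h-long 5 μM treatment. Percentage growth is evaluated according to NCI screening procedures, as mean value.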

[21] = test system: A549; test: Antimigratory activity against TGFbeta1-stimulated human A549 cells assessed as reduction in cell migration towards wound area at 5 uM treated for 24 hrs in presence of TGFbeta1 followed by addition of fresh media containing compounds for 24 hrs by scratch wound-healing assay relative to control; assay type: functional; summary of the method: as §5
[22] = test system: A549; test: Inhibition of TGFbeta1-induced epithelial-mesenchymal transition in human A549 cells assessed as upregulation of CDH1 expression at 5 uM treated for 24 hrs in presence of TGFbeta1 followed by addition of fresh media containing compounds for 24 hrs by SYBR-green dye based RT-PCR analysis relative to control; assay type: functional; summary of the method: as §6
[23] = molecular target: Histone deacetylase 2 (Homo sapiens, UniProt Q92769); test: Inhibition of recombinant human C-terminal GST-tagged HDAC2 (1 to 488 residues) expressed in baculovirus infected Sf21 insect cells using RHK-K(Ac)-AMC as substrate measured after 30 mins by fluorescence assay
Sequence of Histone deacetylase 2 (Q92769 whole entry, the tested form may be a part): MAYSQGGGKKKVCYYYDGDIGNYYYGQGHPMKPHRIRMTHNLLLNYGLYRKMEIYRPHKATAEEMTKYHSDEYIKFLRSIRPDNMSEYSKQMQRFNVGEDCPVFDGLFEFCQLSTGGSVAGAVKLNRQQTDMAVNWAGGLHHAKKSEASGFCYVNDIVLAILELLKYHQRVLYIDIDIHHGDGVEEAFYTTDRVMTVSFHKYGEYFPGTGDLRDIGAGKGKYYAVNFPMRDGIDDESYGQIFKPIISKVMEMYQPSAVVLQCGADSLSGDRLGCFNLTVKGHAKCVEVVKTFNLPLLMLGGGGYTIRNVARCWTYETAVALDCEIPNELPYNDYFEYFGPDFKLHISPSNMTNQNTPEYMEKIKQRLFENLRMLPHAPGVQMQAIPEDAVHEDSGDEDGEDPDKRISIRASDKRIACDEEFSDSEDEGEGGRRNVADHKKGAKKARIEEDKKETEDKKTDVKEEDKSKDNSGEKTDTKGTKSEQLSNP

[24] = molecular target: DNA polymerase I, thermostable (Thermus aquaticus) (UniProt P19821); test: Inhibition of Thermus aquaticus Taq-polymerase using pBR322 as substrate up to 40 uM by PCR analysis
Sequence of DNA polymerase I, thermostable (Thermus aquaticus) (P19821 whole entry): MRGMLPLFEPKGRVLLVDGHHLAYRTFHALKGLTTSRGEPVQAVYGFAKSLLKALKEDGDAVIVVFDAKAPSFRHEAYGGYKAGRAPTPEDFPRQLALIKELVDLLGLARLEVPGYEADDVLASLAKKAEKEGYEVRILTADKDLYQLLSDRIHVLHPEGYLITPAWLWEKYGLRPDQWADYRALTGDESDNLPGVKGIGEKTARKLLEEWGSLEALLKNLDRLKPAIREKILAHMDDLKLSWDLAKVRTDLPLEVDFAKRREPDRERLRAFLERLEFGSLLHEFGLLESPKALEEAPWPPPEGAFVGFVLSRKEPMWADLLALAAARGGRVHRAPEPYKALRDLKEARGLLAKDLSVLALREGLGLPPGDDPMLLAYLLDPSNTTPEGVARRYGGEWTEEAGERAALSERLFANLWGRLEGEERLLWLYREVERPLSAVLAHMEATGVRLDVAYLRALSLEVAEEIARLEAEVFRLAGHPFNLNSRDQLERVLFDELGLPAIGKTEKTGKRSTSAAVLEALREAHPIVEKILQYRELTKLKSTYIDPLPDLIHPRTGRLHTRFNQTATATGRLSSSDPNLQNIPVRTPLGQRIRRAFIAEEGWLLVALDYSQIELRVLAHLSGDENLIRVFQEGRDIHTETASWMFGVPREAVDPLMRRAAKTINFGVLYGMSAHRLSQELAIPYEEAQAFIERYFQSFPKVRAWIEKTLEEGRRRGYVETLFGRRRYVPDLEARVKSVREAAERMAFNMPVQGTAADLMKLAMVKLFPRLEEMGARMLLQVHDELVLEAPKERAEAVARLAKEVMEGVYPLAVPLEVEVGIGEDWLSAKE

[25] = test system: A549; test: Suppression of TGFbeta1-induced cell proliferation in human A549 cells at 5 uM treated for 24 hrs in presence of TGFbeta1 followed by addition of fresh media containing compounds for 24 hrs by alamar blue assay relative to control; assay type: functional; summary of the method: as §7

Row | Structure (SMILES) | ΔTm [1] | ΔTm [2] | ΔTm [3] | ΔTm [4] | IC50 [5] | GI50 [9] | GI50 [11] | GI50 [12] | further results
1 | CN(C)c1ccc(Nc2c3ccc(NC(=O)CCN4CCCC4)cc3nc3cc(NC(=O)CCN4CCCC4)ccc23)cc1 | 11 °C | 28.3 °C | 5.3 °C | 0.5 °C |  |  |  |  | 
2 | Cl.NCCCNCCNCCCN1C(=O)c2ccc3c4c(ccc(c24)C1=O)C(=O)N(CCCCCC(=O)NO)C3=O | 4.4 °C | 7.8 °C | 3.4 °C | 2 °C | 0.55 µM |  |  |  | 
3 | Cl.NCCCNCCCCNCCCN1C(=O)c2ccc3c4c(ccc(c24)C1=O)C(=O)N(CCCCCC(=O)NO)C3=O | 4.5 °C | 10.9 °C | 8.1 °C | 3.5 °C | 0.52 µM |  |  |  | 
4 | COc1ccccc1CNCCCN1C(=O)c2ccc3c4c(ccc(c24)C1=O)C(=O)N(CCCNCCCCNCCCN)C3=O | 1.5 °C |  |  | 0.6 °C |  | > 5 µM | 4.85 µM | 4.39 µM | inhibition [6]: inactive; inhibition [7]: inactive; inhibition [8]: inactive; inhibition [10]: inactive
5 | O=C(CCCCCN1C(=O)c2cccc3cccc(c23)C1=O)NO | 0.1 °C | 0.1 °C | 0.1 °C | 0.1 °C |  |  |  |  | inhibition [6]: inactive; inhibition [7]: inactive; inhibition [8]: inactive; growth inhibition (GI) [9]: Active; inhibition [10]: inactive; growth inhibition (GI) ([11]; U-87MG ATCC): Active; growth inhibition (GI) [12]: Active
6 | Cl.NCCCCNCCCCNCCCN1C(=O)c2ccc3c4c(ccc(c24)C1=O)C(=O)N(CCCCCC(=O)NO)C3=O | 13.3 °C |  |  | 7.5 °C | 0.56 µM | > 5 µM | > 5 µM | 3.08 µM | fold change (FC) [6]: 0.68; fold change (FC) [7]: 1.32; fold change (FC) [13]: 2; IC50 [14]: 117 µM; IC50 [15]: 0.05 µM; Activity [16]: >80%; fold change (FC) [17]: 2.61; fold change (FC) [18]: 2; fold change (FC) [8]: 1.28; IC50 [19]: 4.12 µM; fold change (FC) [10]: 0.44; Activity [20]: 85%; fold change (FC) [21]: 1.38; fold change (FC) [22]: 3.66; IC50 [23]: 10.8 µM; inhibition [24]: Active; fold change (FC) [25]: 1.38
7 | Cl.NCCCNCCCN1C(=O)c2ccc3c4c(ccc(c24)C1=O)C(=O)N(CCCCCC(=O)NO)C3=O | 2.4 °C |  |  | 1 °C | 0.41 µM |  |  |  | 
8 | Cl.NCCCNCCCNCCCN1C(=O)c2ccc3c4c(ccc(c24)C1=O)C(=O)N(CCCCCC(=O)NO)C3=O | 9.9 °C |  |  | 5 °C | 0.37 µM | > 5 µM | > 5 µM | 2.13 µM | inhibition [24]: Active
